# Experiments:
# Mus musculus [1] = assay: Curative activity of the Compound after Subcutaneous administration at a dose of 106 mg/kg ( T-Toxic) and I.C.E. value of 0.82; 16/20 and 1 toxic; type: ADME, organism-based; set-up: dose 106 mg/kg, route subcutaneous; conditions: in vivo, sc
# Mus musculus [2] = assay: Fraction of mice that were cured after oral administration at a dose of 1.67 mg/kg and I.C.E. value of 0.56; type: functional
# Mus musculus [3] = assay: Curative activity of the Compound after Subcutaneous administration at a dose of 53 mg/kg and I.C.E. value of 0.82; 9/10; type: functional
# Mus musculus [4] = assay: Curative activity of the Compound after Subcutaneous administration at a dose of 424 mg/kg ( T-Toxic)and I.C.E. value of 0.82; 4/20 and 16 toxic; type: ADME, organism-based; set-up: dose 424 mg/kg, route subcutaneous; conditions: in vivo, sc
# Mus musculus [5] = assay: Curative activity of the Compound after oral administration at a dose of 0.42 mg/kg and I.C.E. value of 0.60; type: functional
# Mus musculus [6] = assay: Curative activity of the Compound after Subcutaneous administration at a dose of 26 mg/kg and I.C.E. value of 0.82; […]; type: functional
# [7] = system: Trypanosoma brucei rhodesiense; assay: In Vitro measurement of inhibition of Leucine uptake in cell culture of Trypanosoma rhodesiense.; type: functional; conditions: read-out: ID50 (the source's name)
# Outline: (§1)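 Trypanosomes harvested from infected rats, cultured 3 h with several concentrations of drug, usually 0.1–100 µg/mL. Radiolabeled L-leucine uptake measured. ID50 is the concentration in µg/mL giving 50% inhibition of incorporation.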
# Mus musculus [8] = assay: Fraction of mice that were cured after oral administration at a dose of 106 mg/kg and I.C.E. value of 0.56; type: functional
# Mus musculus [9] = assay: Fraction of mice that were cured after oral administration at a dose of 6.6 mg/kg and I.C.E. value of 0.56; type: functional
# Mus musculus [10] = assay: Trypanocidal Activity at I.C.E. value 0.82 when administered subcutaneously.; type: functional
# Outline: (§2)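 Mice, in groups of five per dose, were given a standard inoculum of blood-stage T. rhodesiense that is lethal to all untreated controls, then dosed subcutaneously. Usually 11 dose levels were used (2^n × 0.42 mg/kg).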
# Mus musculus [11] = assay: Fraction of mice that were cured after subcutaneous administration at a dose of 0.42 mg/kg and I.C.E. value of 0.82; type: functional
# Mus musculus [12] = assay: Curative activity of the Compound after oral administration at a dose of 26 mg/kg and I.C.E. value of 0.60; 15/15; type: functional
# Mus musculus [13] = assay: Fraction of mice that were cured after oral administration at a dose of 0.42 mg/kg and I.C.E. value of 0.56; type: functional
# Mus musculus [14] = assay: Fraction of mice that were cured after subcutaneous administration at a dose of 212 mg/kg and I.C.E. value of 0.82; type: functional
# Mus musculus [15] = assay: Curative activity of the Compound after oral administration at a dose of 212 mg/kg and I.C.E. value of 0.60; 5/5; type: functional
# Mus musculus [16] = assay: Fraction of mice that were cured after oral administration at a dose of 13 mg/kg and I.C.E. value of 0.56; type: functional
# Mus musculus [17] = assay: Curative activity of the Compound after Subcutaneous administration at a dose of 0.83 mg/kg and I.C.E. value of 0.82;20/20; type: functional
# Mus musculus [18] = assay: Fraction of mice that were cured after subcutaneous administration at a dose of 106 mg/kg and I.C.E. value of 0.82; type: functional
# Mus musculus [19] = assay: Fraction of mice that were cured after oral administration at a dose of 26 mg/kg and I.C.E. value of 0.56; type: functional
# Mus musculus [20] = assay: Fraction of mice that were cured after oral administration at a dose of 0.83 mg/kg and I.C.E. value of 0.56; type: functional
# Mus musculus [21] = assay: Fraction of mice that were cured after subcutaneous administration at a dose of 53 mg/kg and I.C.E. value of 0.82; type: functional
# Mus musculus [22] = assay: Curative activity of the Compound after oral administration at a dose of 424 mg/kg and I.C.E. value of 0.60; 10/10; type: functional
# Mus musculus [23] = assay: Trypanocidal Activity at I.C.E. value 0.56 when administered perorally.; type: functional
# Mus musculus [24] = assay: Fraction of mice that were cured after subcutaneous administration at a dose of 26 mg/kg and I.C.E. value of 0.82; type: functional
# Mus musculus [25] = assay: Fraction of mice that were cured after subcutaneous administration at a dose of 6.6 mg/kg and I.C.E. value of 0.82; type: functional
# Mus musculus [26] = assay: Curative activity of the Compound after Subcutaneous administration at a dose of 3.3 mg/kg and I.C.E. value of 0.82; 10/10; type: functional
# Mus musculus [27] = assay: Fraction of mice that were cured after subcutaneous administration at a dose of 13 mg/kg and I.C.E. value of 0.82; type: functional
# Mus musculus [28] = assay: Curative activity of the Compound after oral administration at a dose of 0.83 mg/kg and I.C.E. value of 0.60; type: functional
# Mus musculus [29] = assay: Fraction of mice that were cured after subcutaneous administration at a dose of 424 mg/kg and I.C.E. value of 0.82; type: functional
# Mus musculus [30] = assay: Fraction of mice that were cured after oral administration at a dose of 3.3 mg/kg and I.C.E. value of 0.56; type: functional
# Mus musculus [31] = assay: Curative activity of the Compound after oral administration at a dose of 53 mg/kg and I.C.E. value of 0.60; 5/5; type: functional
# Mus musculus [32] = assay: Fraction of mice that were cured after subcutaneous administration at a dose of 3.3 mg/kg and I.C.E. value of 0.82; type: functional
# Mus musculus [33] = assay: Fraction of mice that were cured after oral administration at a dose of 53 mg/kg and I.C.E. value of 0.56; type: functional
# Mus musculus [34] = assay: Curative activity of the Compound after Subcutaneous administration at a dose of 0.42 mg/kg and I.C.E. value of 0.82; 8/10; type: functional
# Mus musculus [35] = assay: Curative activity of the Compound after Subcutaneous administration at a dose of 212 mg/kg ( T-Toxic) and I.C.E. value of 0.82; 5/10 and 5 toxic; type: ADME, organism-based; set-up: dose 212 mg/kg, route subcutaneous; conditions: in vivo, sc
# Mus musculus [36] = assay: Curative activity of the Compound after oral administration at a dose of 3.3 mg/kg and I.C.E. value of 0.60;1/5; type: functional
# Mus musculus [37] = assay: Fraction of mice that were cured after subcutaneous administration at a dose of 0.83 mg/kg and I.C.E. value of 0.82; type: functional
# Mus musculus [38] = assay: Curative activity of the Compound after Subcutaneous administration at a dose of 1.67 mg/kg and I.C.E. value of 0.82; 19/20; type: functional
# Mus musculus [39] = assay: Curative activity of the Compound after oral administration at a dose of 6.6 mg/kg and I.C.E. value of 0.60; 2/5; type: functional
# Mus musculus [40] = assay: Curative activity of the Compound after oral administration at a dose of 13 mg/kg and I.C.E. value of 0.60; 10/10; type: functional
# Mus musculus [41] = assay: Curative activity of the Compound after oral administration at a dose of 1.67 mg/kg and I.C.E. value of 0.60; type: functional
# Mus musculus [42] = assay: Curative activity of the Compound after Subcutaneous administration at a dose of 53 mg/kg and I.C.E. value of 0.82; […]; type: functional
# Mus musculus [43] = assay: Fraction of mice that were cured after oral administration at a dose of 424 mg/kg and I.C.E. value of 0.56; type: functional
# Mus musculus [44] = assay: Fraction of mice that were cured after subcutaneous administration at a dose of 1.67 mg/kg and I.C.E. value of 0.82; type: functional
# Mus musculus [45] = assay: Curative activity of the Compound after oral administration at a dose of 106 mg/kg and I.C.E. value of 0.60; 10/10; type: functional
# Mus musculus [46] = assay: Fraction of mice that were cured after oral administration at a dose of 212 mg/kg and I.C.E. value of 0.56; type: functional
# [47] = system: Trypanosoma brucei rhodesiense; assay: In Vitro measurement of inhibition of thymidine uptake in cell culture of Trypanosoma rhodesiense.; type: functional; conditions: read-out: ID50 (the source's name)
# Outline: (§3)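 Parasites harvested from infected rats and incubated 3 h across a drug concentration series, usually 0.1–100 µg/mL. Incorporation of radiolabeled thymidine measured. ID50 is the concentration (µg/mL) producing 50% inhibition.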
# Mus musculus [48] = assay: Trypanocidal Activity at I.C.E. value 0.38 when administered subcutaneously.; type: functional
# Outline: (§4)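 Blood-stage T. rhodesiense infection came from a standard inoculum lethal to all untreated mice. Drug was given by subcutaneous injection to groups of five mice. Survival beyond 30 days counted as cure. […] Sub-curative doses scored 0, and data were normalized at each dose.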
# [49] = system: Trypanosoma brucei rhodesiense; assay: In Vitro measurement of inhibition of Thymidine uptake in cell culture of Trypanosoma rhodesiense.; type: functional; conditions: read-out: ID50 (the source's name)
# Mus musculus [50] = assay: Trypanocidal Activity at I.C.E. value 0.55 when administered perorally.; type: functional
# [51] = system: Trypanosoma brucei rhodesiense; assay: In Vitro measurement of inhibition of thymidine uptake in cell culture of Trypanosoma rhodesiense; type: functional; conditions: read-out: ID50 (the source's name); outline: as §3
# [52] = system: Trypanosoma brucei rhodesiense; assay: In Vitro measurement of inhibition of leucine uptake in cell culture of Trypanosoma rhodesiense; type: functional; conditions: read-out: ID50 (the source's name); outline: as §1
# Mus musculus [53] = assay: Trypanocidal Activity at I.C.E. value 0.87 when administered subcutaneously.; type: functional; outline: as §2
# Mus musculus [54] = assay: Trypanocidal Activity at I.C.E. value >0.3 when administered perorally.; type: functional
# Mus musculus [55] = assay: Trypanocidal Activity at I.C.E. value 0.34 when administered subcutaneously.; type: functional; outline: as §4
structure (smiles),measurement,setting,value
Cc1ccc(S(=O)(=O)O)cc1.Cc1ccc(S(=O)(=O)[O-])cc1.Cc1ccc2n(c1)cc(-c1ccc(/C=N/NC(=N)N)cc1)[n+]2C,Survivors,Mus musculus [1],16
same,Fraction cured,Mus musculus [2],0
same,Survivors,Mus musculus [3],9
same,Survivors,Mus musculus [4],4
same,Survivors,Mus musculus [5],0
same,Survivors,Mus musculus [6],29
same,IC50,[7],0.5 µg/mL
same,Fraction cured,Mus musculus [8],1
same,Fraction cured,Mus musculus [9],0.4
same,CD50,Mus musculus [10],0.2 mg/kg
same,Fraction cured,Mus musculus [11],0.8
same,Survivors,Mus musculus [12],15
same,Fraction cured,Mus musculus [13],0
same,Fraction cured,Mus musculus [14],0.5
same,Survivors,Mus musculus [15],5
same,Fraction cured,Mus musculus [16],1
same,Survivors,Mus musculus [17],20
same,Fraction cured,Mus musculus [18],0.8
same,Fraction cured,Mus musculus [19],1
same,Fraction cured,Mus musculus [20],0
same,Fraction cured,Mus musculus [21],0.9
same,Survivors,Mus musculus [22],10
same,CD50,Mus musculus [23],6.6 mg/kg
same,Fraction cured,Mus musculus [24],0.97
same,Fraction cured,Mus musculus [25],1
same,Survivors,Mus musculus [26],10
same,Fraction cured,Mus musculus [27],1
same,Survivors,Mus musculus [28],0
same,Fraction cured,Mus musculus [29],0.2
same,Fraction cured,Mus musculus [30],0.2
same,Survivors,Mus musculus [31],5
same,Fraction cured,Mus musculus [32],1
same,Fraction cured,Mus musculus [33],1
same,Survivors,Mus musculus [34],8
same,Survivors,Mus musculus [35],5
same,Survivors,Mus musculus [36],1
same,Fraction cured,Mus musculus [37],1
same,Survivors,Mus musculus [38],19
same,Survivors,Mus musculus [39],2
same,Survivors,Mus musculus [40],10
same,Survivors,Mus musculus [41],0
same,Survivors,Mus musculus [42],9
same,Fraction cured,Mus musculus [43],1
same,Fraction cured,Mus musculus [44],0.95
same,Survivors,Mus musculus [45],10
same,Fraction cured,Mus musculus [46],1
same,IC50,[47],0.4 µg/mL
Br.CSC(=N)N/N=C/c1ccc(-c2cn3cc(C)ccc3[n+]2C)cc1.[Br-],CD50,Mus musculus [48],26 mg/kg
same,IC50,[7],> 10 µg/mL
same,IC50,[49],4 µg/mL
COc1ccc2n(c1)cc(-c1ccc(/C=N/NC(=N)N)cc1)[n+]2C.Cc1ccc(S(=O)(=O)O)cc1.Cc1ccc(S(=O)(=O)[O-])cc1,CD50,Mus musculus [50],6.6 mg/kg
same,IC50,[51],5.9 µg/mL
same,IC50,[52],4.3 µg/mL
same,CD50,Mus musculus [53],0.4 mg/kg
Br.CC/N=C(\NCC)N/N=C/C=C/c1ccc(-c2cn3ccccc3[n+]2C)cc1.[Br-],CD50,Mus musculus [54],53 mg/kg
same,CD50,Mus musculus [55],13 mg/kg

# From ChEMBL document CHEMBL1124947, “Cationic antiprotozoal drugs. Trypanocidal activity of 2-(4'-formylphenyl)imidazo[1,2-a]pyridinium guanylhydrazones and related derivatives of quaternary heteroaromatic compounds” (J Med Chem, 1990)
